Test results from ChEMBL document CHEMBL1649357, “Protective effects of baicalin against ischemia/reperfusion injury in rat liver” (2010).
Activity calls are given as the source filed them. No cut-off for these calls is given here.

Legend:
[1] = system: Rattus norvegicus; assay: Antiinflammatory activity in Sprague-Dawley rat ischemia-reperfusion model assessed as inhibition of iNOS mRNA expression in liver tissue at 200 mg/kg, ip administered 24 hrs and 1 hr before ischemia by RT-PCR analysis; type: functional, organism-based; set-up: dose 200 mg/kg
[2] = system: Rattus norvegicus; assay: Hepatoprotective activity in Sprague-Dawley rat sham operated model assessed as decrease of serum ALT level at 200 mg/kg, ip administered 24 hrs and 1 hr before ischemia; type: functional; conditions: route intraperitoneal
How it was run: (§1)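 Serum ALT was read spectrophotometrically with a kit at 5 h reperfusion, in U·L-1, mean ± SEM, n = 8-10.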

[3] = system: Rattus norvegicus; assay: Antiinflammatory activity in Sprague-Dawley rat ischemia-reperfusion model assessed as decrease of serum TNFalpha level at 200 mg/kg, ip administered 24 hrs and 1 hr before ischemia by ELISA relative to control; type: functional; conditions: route intraperitoneal
[4] = system: Rattus norvegicus; assay: Antiinflammatory activity in Sprague-Dawley rat ischemia-reperfusion model assessed as inhibition of iNOS protein expression in liver tissue at 200 mg/kg, ip administered 24 hrs and 1 hr before ischemia by Western blot analysis; type: functional, organism-based; set-up: dose 200 mg/kg
How it was run: (§2)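 Liver homogenates were blotted, and nuclear and cytosolic fractions were isolated with NE-PER reagents. 20 µg protein per lane was run on 10% gels and transferred to nitrocellulose, with 5% milk block for 60 min. Polyclonal antibodies detected iNOS, COX-2, HO-1, NF-κB/p65, IκB-α and lamin B1, with β-actin as control, read by ECL.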

[5] = system: Rattus norvegicus; assay: Antiinflammatory activity in Sprague-Dawley rat ischemia-reperfusion model assessed as decrease of IL-6 mRNA expression in liver tissue at 200 mg/kg, ip administered 24 hrs and 1 hr before ischemia by RT-PCR analysis; type: functional, organism-based; set-up: dose 200 mg/kg
[6] = system: Rattus norvegicus; assay: Hepatoprotective activity in Sprague-Dawley rat ischemia-reperfusion model assessed as decrease of TRADD protein expression in liver tissue at 200 mg/kg, ip administered 24 hrs and 1 hr before ischemia by Western blot analysis; type: functional, organism-based; set-up: dose 200 mg/kg
[7] = system: Rattus norvegicus; assay: Hepatoprotective activity in Sprague-Dawley rat ischemia-reperfusion model assessed as decrease of caspase 3 activity in liver tissue at 200 mg/kg, ip administered 24 hrs and 1 hr before ischemia […] relative to control; type: functional, organism-based; set-up: dose 200 mg/kg
How it was run: (§3)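 Liver (1 g) was homogenized in Tris/MgCl2/EGTA buffer and spun at 600g, then 40000g. 30 µg cytosolic protein was preincubated 15 min at room temperature in HEPES/EDTA/NaCl/Triton/10 mM DTT. Fluorogenic substrate was then added at 200 µM and incubated at 37 °C. Fluorescence (ex 400/em 490 nm) was read at 120 min and expressed as % of vehicle I/R.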

[8] = system: Rattus norvegicus; assay: Hepatoprotective activity in Sprague-Dawley rat ischemia-reperfusion model assessed as decrease of mitochondrial swelling in liver tissue at 200 mg/kg, ip administered 24 hrs and 1 hr before ischemia relative to control; type: functional, organism-based; set-up: dose 200 mg/kg
How it was run: (§4)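 Mitochondria were isolated by differential centrifugation in sucrose/Tris/EDTA, pH 7.2. Mitochondria (4 mg) were suspended in phosphate buffer pH 7.2 with 250 mM sucrose, 5 mM KH2PO4 and 1 µM rotenone at 25 °C. Initial swelling rate was taken as A520 change per min per mg protein.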

[9] = system: Rattus norvegicus; assay: Hepatoprotective activity in Sprague-Dawley rat sham operated model assessed as decrease of mitochondrial swelling in liver tissue at 200 mg/kg, ip administered 24 hrs and 1 hr before ischemia relative to control; type: functional, organism-based; set-up: dose 200 mg/kg; how it was run: as §4
[10] = system: Rattus norvegicus; assay: Hepatoprotective activity in Sprague-Dawley rat ischemia-reperfusion model assessed as decrease of malondialdehyde level per gram of protein at 200 mg/kg, ip administered 24 hrs and 1 hr before ischemia relative to control; type: functional; conditions: route intraperitoneal
[11] = system: Rattus norvegicus; assay: Hepatoprotective activity in Sprague-Dawley rat sham operated model assessed as decrease of caspase 8 activity in liver tissue at 200 mg/kg, ip administered 24 hrs and 1 hr before ischemia by relative to control
[12] = system: Rattus norvegicus; assay: Antiinflammatory activity in Sprague-Dawley rat ischemia-reperfusion model assessed as inhibition of COX2 mRNA expression in liver tissue at 200 mg/kg, ip administered 24 hrs and 1 hr before ischemia by RT-PCR analysis; type: functional, organism-based; set-up: dose 200 mg/kg
[13] = system: Rattus norvegicus; assay: Hepatoprotective activity in Sprague-Dawley rat ischemia-reperfusion model assessed as protection against apoptosis in liver tissue at 200 mg/kg, ip administered 24 hrs and 1 hr before ischemia by TUNEL assay; type: functional, organism-based; set-up: dose 200 mg/kg
How it was run: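 TUNEL kit staining was done on liver sections. TUNEL-positive cells were counted in randomly chosen 400× fields per section.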

[14] = system: Rattus norvegicus; assay: Hepatoprotective activity in Sprague-Dawley rat ischemia-reperfusion model assessed as decrease of caspase 8 activity in liver tissue at 200 mg/kg, ip administered 24 hrs and 1 hr before ischemia […] relative to control; type: functional, organism-based; set-up: dose 200 mg/kg; how it was run: as §3
[15] = system: Rattus norvegicus; assay: Hepatoprotective activity in Sprague-Dawley rat ischemia-reperfusion model assessed as decrease of serum ALT level at 200 mg/kg, ip administered 24 hrs and 1 hr before ischemia; type: functional; conditions: route intraperitoneal; how it was run: as §1
[16] = system: Rattus norvegicus; assay: Antiinflammatory activity in Sprague-Dawley rat ischemia-reperfusion model assessed as inhibition of degradation of IkappaB-alpha in liver tissue at 200 mg/kg, ip administered 24 hrs and 1 hr before ischemia by Western blot analysis; type: functional, organism-based; set-up: dose 200 mg/kg; how it was run: as §2
[17] = system: Rattus norvegicus; assay: Hepatoprotective activity in Sprague-Dawley rat sham operated model assessed as decrease of caspase 3 activity in liver tissue at 200 mg/kg, ip administered 24 hrs and 1 hr before ischemia by fluorogenic peptide substrate assay relative to control
[18] = system: Rattus norvegicus; assay: Hepatoprotective activity in Sprague-Dawley rat sham operated model assessed as protection against histopathologic damage at 200 mg/kg, ip administered 24 hrs and 1 hr before ischemia by TUNEL staining; type: functional; conditions: route intraperitoneal, in the assay text read “by hematoxylin and eosin staining” for “by TUNEL staining”
How it was run: (§5)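 Left-lobe tissue was fixed in formalin and paraffin sections (5 µm) were stained with H&E. Injury was scored at 200× by point counting on an ordinal severity scale (grade 0 = minimal or none).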

[19] = system: Rattus norvegicus; assay: Antiinflammatory activity in Sprague-Dawley rat ischemia-reperfusion model assessed as decrease of TNFalpha mRNA expression in liver tissue at 200 mg/kg, ip administered 24 hrs and 1 hr before ischemia by RT-PCR analysis; type: functional, organism-based; set-up: dose 200 mg/kg
[20] = system: Rattus norvegicus; assay: Hepatoprotective activity in Sprague-Dawley rat ischemia-reperfusion model assessed as decrease of glutathione level per gram of liver at 200 mg/kg, ip administered 24 hrs and 1 hr before ischemia relative to control; type: functional; conditions: route intraperitoneal
How it was run: (§6)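 Liver homogenate was precipitated with 1% picric acid. Total glutathione was measured by the glutathione reductase/DTNB/NADPH method at 412 nm, and GSSG the same way with 2-vinylpyridine. GSH is the difference, in µmol·g liver-1.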

[21] = system: Rattus norvegicus; assay: Antiinflammatory activity in Sprague-Dawley rat sham operated model assessed as decrease of serum TNFalpha level at 200 mg/kg, ip administered 24 hrs and 1 hr before ischemia by ELISA relative to control; type: functional; conditions: route intraperitoneal
[22] = system: Rattus norvegicus; assay: Antiinflammatory activity in Sprague-Dawley rat ischemia-reperfusion model assessed as inhibition of nuclear localization of NF-kappaB/p65 subunit in liver tissue at 200 mg/kg, ip administered 24 hrs and 1 hr before ischemia by Western blot analysis; type: functional, organism-based; set-up: dose 200 mg/kg; how it was run: as §2
[23] = system: Rattus norvegicus; assay: Antiinflammatory activity in Sprague-Dawley rat sham operated model assessed as decrease of serum IL-6 level at 200 mg/kg, ip administered 24 hrs and 1 hr before ischemia by ELISA relative to control; type: functional; conditions: route intraperitoneal
[24] = system: Rattus norvegicus; assay: Antiinflammatory activity in Sprague-Dawley rat ischemia-reperfusion model assessed as increase in HO-1 protein expression in liver tissue at 200 mg/kg, ip administered 24 hrs and 1 hr before ischemia by Western blot analysis
[25] = system: Rattus norvegicus; assay: Hepatoprotective activity in Sprague-Dawley rat sham operated model assessed as decrease of glutathione level per gram of liver at 200 mg/kg, ip administered 24 hrs and 1 hr before ischemia relative to control; type: functional; conditions: route intraperitoneal; how it was run: as §6
[26] = system: Rattus norvegicus; assay: Hepatoprotective activity in Sprague-Dawley rat sham operated model assessed as decrease of malondialdehyde level per gram of protein at 200 mg/kg, ip administered 24 hrs and 1 hr before ischemia relative to control; type: functional; conditions: route intraperitoneal
[27] = system: Rattus norvegicus; assay: Antiinflammatory activity in Sprague-Dawley rat ischemia-reperfusion model assessed as inhibition of HO-1 mRNA expression in liver tissue at 200 mg/kg, ip administered 24 hrs and 1 hr before ischemia by RT-PCR analysis; type: functional, organism-based; set-up: dose 200 mg/kg
[28] = system: Rattus norvegicus; assay: Antiinflammatory activity in Sprague-Dawley rat ischemia-reperfusion model assessed as decrease of serum IL-6 level at 200 mg/kg, ip administered 24 hrs and 1 hr before ischemia by ELISA relative to control; type: functional; conditions: route intraperitoneal
[29] = system: Rattus norvegicus; assay: Hepatoprotective activity in Sprague-Dawley rat ischemia-reperfusion model assessed as protection against histopathologic damage at 200 mg/kg, ip administered 24 hrs and 1 hr before ischemia by TUNEL staining; type: functional; conditions: route intraperitoneal, in the assay text read “by hematoxylin and eosin staining” for “by TUNEL staining”; how it was run: as §5
[30] = system: Rattus norvegicus; assay: Antiinflammatory activity in Sprague-Dawley rat ischemia-reperfusion model assessed as inhibition of COX2 protein expression in liver tissue at 200 mg/kg, ip administered 24 hrs and 1 hr before ischemia by Western blot analysis; type: functional, organism-based; set-up: dose 200 mg/kg; how it was run: as §2

In the case of `O=C(O)[C@H]1O[C@@H](Oc2cc3oc(-c4ccccc4)cc(=O)c3c(O)c2O)[C@H](O)[C@@H](O)[C@@H]1O` [BAICALIN], the inhibition [1] is reported as “inactive”, the Activity [2] is reported as 42.5 U/L and the Activity [3] is reported as 64.8 pg/mL. For the same molecule, the inhibition [4] was “Active”, the Activity [5] was “Active” and the Activity [6] was “Active”. The Activity [7] was “Active”, the Activity [8] was “Active” and the Activity [9] was “Active”. The Activity [10] was 0.31 nmol, the Activity [11] was “Active” and the inhibition [12] was “Active”. The Activity [13] was “Active”, the Activity [14] was “Active” and the Activity [15] was 2658.1 U/L. The inhibition [16] was “Active”, the Activity [17] was “Active” and the Activity [18] was 0.45. The Activity [19] was “inactive”, the Activity [20] was 4.98 µmol and the Activity [21] was 17.8 pg/mL. For the same molecule, the inhibition [22] was “Active”, the Activity [23] was 37.6 pg/mL and the increase [24] was “Active”. The Activity [25] was 5.5 µmol, the Activity [26] was 0.35 nmol and the inhibition [27] was “Active”. The Activity [28] was 77.4 pg/mL, the Activity [29] was 1.6 and the inhibition [30] was “Active”.
